In ChEMBL document CHEMBL4196021, “Targeting G-quadruplex DNA structures in the telomere and oncogene promoter regions by benzimidazole‒carbazole ligands” (Eur J Med Chem, 2018):
Active and inactive are the calls of the source. The calls are words filed in the database; no cut-off is given here.

How the values were obtained:
Quadruplex DNA [1] = assay: Binding affinity to human c-Kit1 G-quadruplex DNA at 0.6 uM after 5 mins in presence of KCl by fluorescence spectroscopic method; format: nucleic-acid assay
Procedure, shortened: (§1)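 Fluorescence titration at 25 °C with 0.6 µM ligand in 10 mM Tris-HCl pH 7.4, 100 mM KCl, 0.1 mM EDTA. Preformed G4 DNA was added stepwise, with 5 min incubation before each spectrum. Excitation 330 nm; emission 350–550 nm, slit 5 nm.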

Quadruplex DNA [2] = assay: Binding affinity to human c-Myc G-quadruplex DNA at 0.6 uM after 5 mins in presence of KCl by fluorescence spectroscopic method; format: nucleic-acid assay; procedure, shortened: as §1
Quadruplex DNA [3] = assay: Binding affinity to human Bcl2 G-quadruplex DNA at 0.6 uM after 5 mins in presence of KCl by fluorescence spectroscopic method; format: nucleic-acid assay; procedure, shortened: as §1
Quadruplex DNA [4] = assay: Binding affinity to human c-Kit1 G-quadruplex DNA assessed as stabilization of parallel stranded topology after 5 mins in presence of KCl by CD spectroscopic method; format: nucleic-acid assay
Procedure, shortened: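 CD spectra of 5 µM G4 DNA in 10 mM Tris-HCl pH 7.4, 100 mM KCl, 0.1 mM EDTA, with or without ligand. Mixtures were heated 95 °C for 5 min and slowly cooled to room temperature. Recorded 200–400 nm at 25 °C, 100 nm/min, 2 s response, 1 cm cell; average of three scans.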

Quadruplex DNA [5] = assay: Binding affinity to human telomeric G-quadruplex DNA assessed as change in melting temperature in presence of KCl by CD spectroscopic method; format: nucleic-acid assay
Procedure, shortened: (§2)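 CD melting of 5 µM G4 DNA in 10 mM Tris-HCl pH 7.4, 25 mM KCl, 0.1 mM EDTA. Ligand was present during folding (heating, slow cooling). Spectra 200–400 nm over 20–96 °C in 2 °C steps, buffer blank subtracted. Tm was taken from normalized ellipticity at the positive maximum (262 nm for promoter G4s). ΔTm = ligand-bound minus DNA alone; average of two independent experiments.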

Quadruplex DNA [6] = assay: Binding affinity to human Bcl2 G-quadruplex DNA assessed as change in melting temperature in presence of KCl by CD spectroscopic method; format: nucleic-acid assay; procedure, shortened: as §2
Quadruplex DNA [7] = assay: Binding affinity to human VEGF G-quadruplex DNA assessed as change in melting temperature in presence of KCl by CD spectroscopic method; format: nucleic-acid assay; procedure, shortened: as §2
[8] = target: Telomerase reverse transcriptase (Homo sapiens, UniProt O14746); assay: Inhibition of telomerase (unknown origin) by TRAP-LIG assay
Procedure, shortened: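 Telomerase activity measured by modified TRAP-LIG assay across ligand concentrations of 0.01 to 2 µM (11 levels). Positive and negative controls included. Inhibition was judged from the intensity and number of telomeric ladder bands.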

Quadruplex DNA [9] = assay: Stabilization of c-Myc G-quadruplex DNA in human HeLa cells assessed as decrease in c-Myc mRNA level after 24 hrs by RT-PCR method; format: cell-based
Procedure, shortened: (§3)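 HeLa cells exposed to increasing ligand concentrations (5 and 10 µM named) for 24 h, with DMSO-treated cells as control. Total RNA was extracted with TRI reagent and DNase I-treated. c-MYC and VEGF transcripts were quantified by qRT-PCR, normalized to GAPDH, and expressed as relative fold change.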

Quadruplex DNA [10] = assay: Stabilization of VEGF G-quadruplex DNA in human HeLa cells assessed as decrease in VEGF mRNA level after 24 hrs by RT-PCR method; format: cell-based; procedure, shortened: as §3
MCF7 = assay: Cytotoxicity against human MCF7 cells assessed as reduction in cell viability after 72 hrs by MTT assay; format: functional, cell-based
Procedure, shortened: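 HeLa and MCF7 cells in log phase were seeded for 24 h, then exposed to a range of ligand concentrations for 72 h. MTT (5 mg/ml stock) was added for 4 h, formazan dissolved in DMSO, and absorbance read at 570 nm. Three independent experiments in triplicate, mean ± SD.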

Telomerase reverse transcriptase, sequence (O14746 whole entry): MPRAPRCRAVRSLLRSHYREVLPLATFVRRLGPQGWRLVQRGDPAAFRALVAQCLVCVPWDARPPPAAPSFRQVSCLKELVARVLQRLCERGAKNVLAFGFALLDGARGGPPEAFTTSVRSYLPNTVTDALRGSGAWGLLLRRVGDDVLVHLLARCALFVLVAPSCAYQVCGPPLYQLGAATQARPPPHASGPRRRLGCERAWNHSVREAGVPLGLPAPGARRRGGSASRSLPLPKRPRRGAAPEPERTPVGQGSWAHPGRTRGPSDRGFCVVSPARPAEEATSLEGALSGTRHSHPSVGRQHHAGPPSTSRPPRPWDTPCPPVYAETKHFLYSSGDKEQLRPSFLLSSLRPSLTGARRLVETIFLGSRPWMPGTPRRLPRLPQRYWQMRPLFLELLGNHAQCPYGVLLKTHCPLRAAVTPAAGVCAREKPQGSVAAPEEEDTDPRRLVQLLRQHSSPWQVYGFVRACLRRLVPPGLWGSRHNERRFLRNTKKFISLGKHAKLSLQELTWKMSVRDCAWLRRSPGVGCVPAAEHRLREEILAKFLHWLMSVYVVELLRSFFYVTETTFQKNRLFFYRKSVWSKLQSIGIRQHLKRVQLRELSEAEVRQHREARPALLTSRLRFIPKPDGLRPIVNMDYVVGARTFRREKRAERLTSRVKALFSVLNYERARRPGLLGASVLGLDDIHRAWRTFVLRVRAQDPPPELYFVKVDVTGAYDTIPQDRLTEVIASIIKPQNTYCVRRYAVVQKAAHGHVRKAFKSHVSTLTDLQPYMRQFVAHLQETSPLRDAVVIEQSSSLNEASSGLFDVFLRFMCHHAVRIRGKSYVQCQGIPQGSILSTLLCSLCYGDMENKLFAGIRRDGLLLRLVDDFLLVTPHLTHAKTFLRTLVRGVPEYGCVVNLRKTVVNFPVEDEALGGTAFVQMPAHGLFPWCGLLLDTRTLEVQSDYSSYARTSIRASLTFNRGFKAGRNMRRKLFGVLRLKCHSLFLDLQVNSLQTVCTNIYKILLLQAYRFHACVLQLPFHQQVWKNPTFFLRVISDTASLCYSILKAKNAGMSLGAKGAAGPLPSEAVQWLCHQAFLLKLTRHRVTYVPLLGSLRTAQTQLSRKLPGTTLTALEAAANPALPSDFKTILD

- Activity (Quadruplex DNA [1]): Active
- Activity (Quadruplex DNA [2]): Active
- Activity (Quadruplex DNA [3]): Active
- Activity (Quadruplex DNA [4]): Active
- ΔTm (Quadruplex DNA [5]): 21.3 °C
- ΔTm (Quadruplex DNA [6]): 9.54 °C
- ΔTm (Quadruplex DNA [7]): 11.3 °C
- IC50 [8]: 0.3 µM
- inhibition [8]: Dose-dependent effect
SMILES: CN(C)CCCCn1c2ccc(-c3nc4ccc(N5CCN(CCO)CC5)cc4[nH]3)cc2c2cc(-c3nc4ccc(N5CCN(CCO)CC5)cc4[nH]3)ccc21
- Activity (Quadruplex DNA [9]): Dose-dependent effect
- Activity (Quadruplex DNA [10]): Dose-dependent effect
- Activity (MCF7): Dose-dependent effect
- IC50 (MCF7; MCF7, 72 h): 11.4 µM
